Shown are actives, neighbours in structure and some others; about 3.3% of the full set was active somewhere.
CendR NRP1 mod = modulators of CendR peptide binding to NRP-1, primary screen, biochemical, fluorescence polarization, uHTS | Neuropilin-1 (Homo sapiens), O14786 | FAM-RPARPAR peptide binding to NRP-1 | inhibition, % at 25 µM | 0.85% of 360,000 active;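 active means inhibition or corrected inhibition above about 18%, plus a signal ratio from 0.5 to 1.5, limit read from the data, passing the limit was not always enough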
M18AAP inhibitor = PfM18AAP inhibitors, malaria aminopeptidase, primary screen, biochemical, QFRET, recombinant enzyme. H-Glu-NHMec fluorogenic cleavage. 1.2% of 290,000 active. AID 1822, 2009. inhibition, % at 7.35 µM;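 active means inhibition above the campaign mean inhibition over all tested compounds plus 3 SD, cut at about 28% in these data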;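 further: 0% = plate median of test compound wells and 100% = 2 mM ZnCl2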
Lipid droplet = inhibitors of hepatocyte lipid droplet formation, primary screen, imaging, high-throughput imaging, BODIPY stain; AML12 mouse hepatocytes, oleate lipid droplets; inhibition, % at 6.5 µM; 0.4% of 240,000 active;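 active means lipid droplet intensity inhibited by at least 50%, with more than 500 cells counted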
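Material: mouse AML12 hepatocyte cell line, fixed after treatment; Timing: compound with oleate, overnight; Technique: high-content imaging of BODIPY-stained droplets and DAPI nuclei; Probe or stimulus: oleate, 100 µM final; Dosing: compound at 6.5 µM only.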
m5-HT2A agonist = mouse Htr2a agonists via beta-arrestin recruitment, primary screen, cell-based, luminescence; 5-hydroxytryptamine receptor 2A (Mus musculus), P35363; CHO-K1 mHTR2A beta-arrestin complementation; percent of 30 µM serotonin response; activation, % at 7.6 µM; 0.66% of 360,000 active;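 active means activation above a run cutoff, the mean activation of all tested compounds plus 3 SD, cut at about 14% in these data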;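 further: 0% = plate median of compound wells and 100% = 30 µM serotonin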
Target sequence (P35363 whole entry, looked up): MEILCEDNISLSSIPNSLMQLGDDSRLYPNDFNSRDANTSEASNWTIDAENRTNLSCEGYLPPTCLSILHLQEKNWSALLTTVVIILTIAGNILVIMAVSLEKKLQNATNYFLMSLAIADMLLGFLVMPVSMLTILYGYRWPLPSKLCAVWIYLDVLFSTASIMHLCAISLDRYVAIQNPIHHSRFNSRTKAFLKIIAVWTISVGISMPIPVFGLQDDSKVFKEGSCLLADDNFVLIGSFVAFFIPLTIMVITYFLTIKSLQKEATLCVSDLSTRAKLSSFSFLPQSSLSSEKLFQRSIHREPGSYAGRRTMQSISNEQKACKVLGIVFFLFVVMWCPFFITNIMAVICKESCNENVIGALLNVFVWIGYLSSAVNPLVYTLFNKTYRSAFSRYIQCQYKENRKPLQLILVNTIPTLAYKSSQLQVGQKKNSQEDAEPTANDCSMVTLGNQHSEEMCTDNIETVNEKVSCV
sPLA2-III inh = human group III sPLA2 inhibitors, primary screen, biochemical, QFRET, BODIPY PC-A2 liposome substrate. Group 3 secretory phospholipase A2 (Homo sapiens), Q9NZ20. QFRET BODIPY PC-A2 liposome hydrolysis, fluorescence. inhibition, % at 12.2 µM. 0.56% of 370,000 active;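 active means inhibition above mean plus 3 SD of compounds lying within the high and low control bounds, cut at about 19% in these data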;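 further: 0% = median of test compound wells and 100% = no enzyme DMSO wells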
Arrestin-AP2 inh = inhibitors of beta-arrestin/AP2 binding, primary screen, biochemical, GPCR trafficking, flow cytometry; FITC-arrestin peptide / GST-AP2 beads; AP2 beta2 appendage carries R879A mutation; 0.31% of 340,000 active; beta-arrestin 1 C-terminal peptide binding to AP2 beta2-adaptin appendage (human); inhibition, % at 10 µM;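 active means inhibition above a set limit, near 3 SD of compounds lacking own fluorescence, cut at about 54% in these data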;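 further: plate controls were DMSO wells for no effect and 5 µM unlabelled arrestin peptide for full effect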
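Material – GST-tagged AP2 beta2-adaptin appendage (R879A) on 4 µm glutathione beads · Probe or stimulus – fluorescein-tagged arrestin peptide at 50 nM final · Timing – 12 min plus 1 h, RT · Detection – bead flow cytometry, FITC channel · Read-out basis – inhibition as reduced fluorescein signal on beads, percent · Medium – PBS plus Tween 20 (0.05%) and BSA (0.1%)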
Lipid drop inh = hepatocyte lipid droplet accumulation inhibitors, confirmation, imaging, AML12 mouse hepatocytes, single concentration, high-content | inhibition, % at 5.2 µM | 65% of 870 active | AID 463183, 2010 | shares compounds with Lipid droplet | BODIPY lipid droplet imaging; droplets induced with 100 µM oleic acid;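 active means inhibition of lipid droplet metric at least 50%, with more than 300 cells in each of four replicates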;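 further: plate controls were DMSO with oleic acid for no effect and 5 µM Triacsin-C for full effect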
AML12 cytotox = AML12 hepatocyte cytotoxicity, counter-screen for hepatic lipid droplet formation project, imaging, DAPI nuclear morphology imaging; shares compounds with Lipid droplet; AML12 mouse hepatocytes; active compounds read high; cells fed 100 µM oleate overnight; z-score at 5 µM; 3% of 870 active; in the data active means z-score above about 6.3;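 further: compound exposure lasted overnight at 37 °C before fixation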
AML12 tox ATP = AML12 hepatocyte cytotoxicity, confirmation, cytotoxicity control for hepatic lipid droplet formation project, cell-based, single concentration; 530 tested, under 10 active; cytotoxicity, % at 50 µM; shares compounds with Lipid droplet; AML12 mouse hepatocyte viability, ATP luminescence; cells loaded with 100 µM oleic acid;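 active means cytotoxicity above 50% in each of four replicates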;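 further: compound exposure lasted overnight at 37 °C before the ATP read; 0% = DMSO-treated cells and 100% = wells with no cells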
* = called active by the depositor; . = not tested or not shown; ! = a repeat was not active.

SMILES	CendR NRP1 mod	M18AAP inhibitor	Lipid droplet	m5-HT2A agonist	sPLA2-III inh	Arrestin-AP2 inh	Lipid drop inh	AML12 cytotox	AML12 tox ATP
Cc1coc2c(C)c3oc(=O)c(CCC(=O)N4CCC(C(=O)NCCCC(=O)O)(c5ccccc5)CC4)c(C)c3cc12	-12	3	-25	1	-13	30	.	.	.
Nn1c(SCC(=O)N2CCN(S(=O)(=O)c3ccc(Cl)cc3)CC2)nnc1-c1cccs1	14	4	9	3	-3	3	.	.	.
Cc1cccc(Oc2ccc(Cl)cc2N)c1	29*	-4	58*	-2	4	9	29	-0.35	.
CCCCN(CCCC)S(=O)(=O)c1c(C)[nH]c(=O)[nH]c1=O	13	-11	-3	-1	0	3	.	.	.
Cc1[nH]n(-c2ccccc2)c(=O)c1N=Nc1ccc(Cl)cc1	-11	1	54*	0	2	15	51	0.57	.
O=C(Nc1ccc(C(=O)N2CCOCC2)cc1)c1cccc(Br)c1	6	-3	2	2	5	2	.	.	.
CCOc1ccc(CCN2C(=S)N([C@@H](Cc3ccc(O)cc3)CN3CCC[C@@H]3CN3C(=S)NC[C@@H]3CC(C)C)C[C@@H]2Cc2ccc(O)cc2)cc1	15	.	.	0	-11	.	.	.	.
O=C(NCCO)c1cc2ccccc2cc1O	-6	6	50*!	-3	-11	14	7	-0.75	.
Oc1ccc(Nc2ccccc2F)c2cccnc12	.	.	.	.	0	.	.	.	.
c1cc2c3c(cccc3c1)NC1(CCC3(CC1)Nc1cccc4cccc(c14)N3)N2	-14	-5	51*	2	1	37	14	0.33	.
COc1ccc(C(=O)OCC(=O)NC(C)CCc2ccccc2)c(OC)c1 (stereo not given)	-3	1	75*	3	-4	-14	67	0.65	7
O=C(Nc1ccc(F)cc1Cl)C1CCCN1S(=O)(=O)c1cccc2cccnc12 (stereo not given)	.	.	.	.	4	.	.	.	.
COc1cc(/C=C\C(=O)OCn2nnc3ccccc3c2=O)cc(OC)c1OC	6	0	57*	-3	2	25	25	-0.6	.
COc1ccc(OC)c(/C=C/C(=O)N(C)CC(=O)Nc2ccc(C)cc2)c1	-7	0	59*	2	-7	19	77*	0.19	8
O=C(Cc1cccc2ccccc12)Nc1ccccc1C(=O)O	-8	-8	-2	0	-20	28	.	.	.
COc1ccccc1Nc1ccc(NS(=O)(=O)c2ccc(C(C)=O)cc2)cc1	-7	-42	99*	-5	-21	1	94*	0.79	.
CCCCOc1ccccc1C(=O)N(Cc1ccco1)C1CCS(=O)(=O)C1 (stereo not given)	2	-1	51*	8	-4	33	53	-0.47	10
CC1=C(/C=N/Nc2ccc([N+](=O)[O-])cc2[N+](=O)[O-])C(C)(C)CCC1	7	-5	72*	6	-1	19	115*	-0.82	-13
COc1ccccc1C(=O)Nc1ccc(Oc2nnc(-c3ccc(C)cc3)c3ccccc23)cc1	-5	-1	24	0	-4	-10	.	.	.
